Experimental data published in ChEMBL document CHEMBL4673298, “Exploration of Structure-Activity Relationship of Aromatic Aldehydes Bearing Pyridinylmethoxy-Methyl Esters as Novel Antisickling Agents” (J Med Chem, 2020).
The source made the active and inactive calls. The calls are words filed in the database; no cut-off is given here.

Columns and labels:
Homo sapiens [1] = species: Homo sapiens; assay: Binding affinity to Hemoglobin in normal human whole blood assessed as increase in Hb affinity for oxygen at 2 mM incubated for 1 to 24 hrs by oxygen equilibrium curve study; format: tissue-based; settings: time 1-24 hrs
In short: (§1)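 Normal human whole blood, hematocrit 30%, incubated with or without compound in DMSO (0.5, 1.0 or 2.0 mM; 2 mM for the time course) at 37 °C. The blood is tonometered about 7 min at 37 °C against gas with 0.804, 2.935 and 5.528% O2 (6, 20, 40 mmHg). sO2 and pO2 are read on a blood gas analyzer. ΔP50% is taken relative to no compound. Time course sampled at 1, 2, 4, 8, 12, 24 h.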

Red blood cell [2] = assay: Binding affinity to Hemoglobin in sickle cell RBCs from blood isolated from patient with homozygous SS assessed as increase in hemoglobin modification under hypoxic conditions incubated for 2 hrs […]; format: tissue-based; settings: Homo sapiens
In short: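 SS blood, hematocrit 20%, incubated under air with compound (0.5, 1, 2 mM) at 37 °C for 1 h, then hypoxic (2.5% O2/97.5% N2) at 37 °C for 2 h. Cells are washed and hemolyzed. Lysate is run on weak cation-exchange HPLC to quantify Hb adduct (modified Hb). Three biological replicates, mean ± SD.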

Red blood cell [3] = assay: Binding affinity to Hemoglobin in sickle cell RBCs from blood isolated from patient with homozygous SS assessed as increase in Hb affinity for oxygen under hypoxic conditions incubated for 2 hrs by oxygen equilibrium curve study; format: tissue-based; settings: Homo sapiens
In short: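 SS blood, hematocrit 20%, incubated under air with compound (0.5, 1, 2 mM) at 37 °C for 1 h, then hypoxic (2.5% O2/97.5% N2) at 37 °C for 2 h. Cells are washed in PBS and hemolyzed hypotonically. Lysate in 0.1 M potassium phosphate pH 7.0 is run by Hemox analysis for P50. ΔP50 is given as percent of DMSO control. Three biological replicates, mean ± SD.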

[4] = Inhibition of sickling in sickle cell RBCs from blood isolated from patient with homozygous SS at 2 mM under hypoxic conditions incubated for 2 hrs; format: functional; settings: Homo sapiens, Erythrocyte
In short: (§2)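 SS blood, hematocrit 20%, preincubated under air with compound (0.5, 1, 2 mM) for 1 h at 37 °C, then 2 h hypoxia (2.5% O2/97.5% N2) at 37 °C. Aliquots are fixed in 2% glutaraldehyde without air exposure. Cell morphology is scored from bright-field images at 40×. Three biological replicates, mean ± SD.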

Erythrocyte = assay: Inhibition of sickling in sickle cell RBCs from blood isolated from patient with homozygous SS under hypoxic conditions incubated for 2 hrs; format: functional, tissue-based; settings: Homo sapiens; in short: as §2
Homo sapiens [5] = species: Homo sapiens; assay: Binding affinity to Hemoglobin in normal human whole blood assessed as increase in Hb affinity for oxygen at 2 mM incubated for 24 hrs by oxygen equilibrium curve study; format: tissue-based; in short: as §1

**Q.** Which Activity (Homo sapiens [1]) does the source give for COc1cc(C=O)ccc1O here?
**A.** 21%

**Q.** With COC(=O)c1ccnc(COc2ccc(OC)cc2C=O)c1 as the compound, how does the Activity (Red blood cell [2]) read?
**A.** Dose-dependent effect

**Q.** And the Activity (Red blood cell [3])?
**A.** Dose-dependent effect

**Q.** And the inhibition at 2000 µM [4]?
**A.** > 90%

**Q.** And the inhibition (Erythrocyte)?
**A.** Dose-dependent effect

**Q.** And the Activity (Homo sapiens [5])?
**A.** Active
